In the library only some 2% were active in any assay of this set; here they are far more common.
PKD1 kinase inh = inhibitors of human PKD1 kinase, biochemical, fluorescence polarization; PKD1 kinase fluorescence polarization assay; inhibition, % (test concentration not listed); AID 797, 2007; 200,000 tested, 0.056% active
EBV gp42 inh = Epstein-Barr virus gp42 inhibitors, primary screen, biochemical, uHTS, fluorescence polarization. Fluorescence polarization binding assay, mP read-out. Glycoprotein 42 (Epstein-Barr virus (strain AG876)), Q1HVG2. AID 1085, 2008. inhibition, % (tested at 21.74 µM). 220,000 tested, 0.42% active
Runt-CBFb FRET = inhibitors of RUNX1 Runt–CBFb binding, primary screen, biochemical, FRET, Cerulean-Runt, Venus-CBFb, uHTS. inhibition, % at 20 µM. Cerulean-Runt/Venus-CBFb FRET ratio 530/480, 1 h. 220,000 tested, 0.46% active;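 active = inhibition over about 50% at 20 µM in the single-dose screen, limit read from the data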
Target sequence (Q01196 whole entry, looked up): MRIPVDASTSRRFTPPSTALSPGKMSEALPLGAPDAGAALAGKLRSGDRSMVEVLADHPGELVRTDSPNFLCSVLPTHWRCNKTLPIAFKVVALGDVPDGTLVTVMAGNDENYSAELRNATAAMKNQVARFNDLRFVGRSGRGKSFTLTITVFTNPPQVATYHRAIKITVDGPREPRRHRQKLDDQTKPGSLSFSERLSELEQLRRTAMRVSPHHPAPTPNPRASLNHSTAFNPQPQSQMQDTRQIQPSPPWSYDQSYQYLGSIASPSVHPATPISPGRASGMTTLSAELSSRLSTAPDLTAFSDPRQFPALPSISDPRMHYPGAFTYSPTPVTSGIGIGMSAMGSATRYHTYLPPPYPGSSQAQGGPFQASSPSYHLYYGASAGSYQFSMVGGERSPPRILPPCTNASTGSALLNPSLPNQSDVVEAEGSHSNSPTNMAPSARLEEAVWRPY
Target sequence (Q13951 whole entry, looked up): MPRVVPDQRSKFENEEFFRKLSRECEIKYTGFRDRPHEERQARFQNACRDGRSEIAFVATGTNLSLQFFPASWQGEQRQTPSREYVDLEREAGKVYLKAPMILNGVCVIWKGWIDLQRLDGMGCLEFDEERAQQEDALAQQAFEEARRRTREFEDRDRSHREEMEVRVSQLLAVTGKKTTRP
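Assay system: Cerulean-Runt domain / Medium: Tris 50 mM pH 7.5, KCl, K2SO4, 0.01% BSA / Timing: protein complex preformed 1 h, compound exposure 1 h, room temperature, dark / Measured by: FRET, excitation 422 nm, emission at 530 and 480 nm / Evaluation: loss of energy transfer signal / Control set: 5 µM unlabeled CBFb as full-inhibition high control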
Runt-SMMHC FRET = inhibitors of RUNX1 Runt–CBFb-SMMHC binding, primary screen, biochemical, FRET, Cerulean-Runt, Venus-CBFb-SMMHC, uHTS; AID 1434, 2008; inhibition, % at 20 µM; 220,000 tested, 0.74% active; Cerulean-Runt/Venus-CBFb-SMMHC FRET ratio 530/480, 1 h; Runt-related transcription factor 1 (Homo sapiens) + Core-binding factor subunit beta …;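 active = mean inhibition across duplicate retests at 20 µM reaching about 50%, limit read from the data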;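 also: inhibitors lower the FRET ratio by blocking Runt binding to CBFb-SMMHC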
MEX-5 binding = MEX-5 zinc finger RNA-binding disruptors – biochemical, C. elegans, fluorescence polarization, MLPCN library, primary screen. MEX-5/FITC-TCR2 RNA binding; hits give low values. activity score (negative = inhibition of binding), % at 10 µM. 300,000 tested, 0.38% active. AID 1832, 2009. Zinc finger protein mex-5 (Caenorhabditis elegans), Q9XUB2;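 active = inhibition past about -25% in most replicates, and total fluorescence under double the plate's negative control median, limit read from the data; inconclusive = replicates evenly split on the limit, or fluorescence at least double controls; inactive = too little inhibition in most replicates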
RanGTP-Impb inh = inhibitors of RanGTP-importin-beta interaction, primary screen, biochemical, FRET, CFP-Ran, YFP-importin-beta, homogeneous; 300,000 tested, 1.1% active; Ran GTPase (GTP-bound) - importin-beta complex; cell-free CFP-Ran/YFP-importin-beta FRET ratio; inhibition, % (test concentration not listed); AID 2216, 2009;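 active = more than half of the replicate wells show a fall in the fluorescence ratio signal beyond about 16%, limit read from the data, passing the limit was not always enough; inconclusive = exactly half of the replicate wells pass the set limit; inactive = fewer than half of replicates pass the limit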
Numbers stand for hits; – = inactive; ? = inconclusive; · = no result given. Rule as the data show it, unless noted: active = inhibition above about 50%; inactive = the rest.

SMILES	PKD1 kinase inh	EBV gp42 inh	Runt-CBFb FRET	Runt-SMMHC FRET	MEX-5 binding	RanGTP-Impb inh
CC1C2(C)OC(=N)C(C#N)(C(C)O2)C1(C#N)C#N (stereo not drawn)	·	–	101	52	-30	22
CCOc1ccccc1/C=C/C(=O)NCC(=O)N1CCC(N(C)C2CCCCC2C)CC1 (stereo not drawn)	·	·	·	·	–	–
O=c1[nH]c(S)c(/C=C2\C=Nc3ccccc32)s1	·	63	–	–	–	?
COc1ccc(/C=N/Nc2cc(N3CCCC3)nc(N3CCCC3)n2)cc1	–	–	–	–	–	60
NS(=O)(=O)c1ccc(N2N=C(c3ccc(Br)cc3)CC2c2ccc(F)cc2)cc1 (stereo not drawn)	–	–	–	–	–	23
CC1(C)CC2CC(C)(CN2C(=S)Nc2ccccc2F)C1 (stereo not drawn)	–	–	–	–	–	–
CC(=O)N1CCc2c(sc(NC(=O)CN3C(=O)CCC3=O)c2C(N)=O)C1	–	–	–	–	–	23
Cn1c(N)c(N2CCN(c3ccccc3)CC2)c(=O)[nH]c1=O	–	–	–	–	–	?
COc1ccccc1CC(=O)NNS(=O)(=O)c1ccc([N+](=O)[O-])cc1	–	–	–	–	–	–
Fc1cccc(NC(=S)NNc2c3ccccc3nc3ccccc23)c1	–	–	88	87	–	–
Cn1c(=O)c2nc3ccccc3nc2n(C)c1=O	–	–	–	63	–	–
COc1cc2c(cc1OC)-c1cc3ccc4c(c3c[n+]1CC2)OCO4	–	126	–	–	?	–
CN1C(=O)/C(=C/c2cn(CC(=O)N3CCCCC3)c3ccccc23)c2ccccc21	–	–	–	–	-27	–
CCCCNC(=O)CN1C(=O)c2cccc(N)c2C1=O	–	63	–	93	–	–
CN1/C(=C/C(=O)c2ccc(Cl)cc2)Sc2cc3c(cc21)OCO3	–	–	–	–	–	36
CCOC(=O)c1oc2cc(O)ccc2c(=O)c1-c1ccccc1OC	–	–	–	–	–	–
CCOC(=O)c1cc2ccc3ccccc3c2oc1=O	·	·	·	·	–	73
CCn1ccnc1CNC(=O)c1ccc2oc(CCCc3ccccc3)nc2c1	·	·	·	·	–	–
Cc1[nH]c2ccc(Br)cc2c(=O)c1CN1CCCCC1	–	–	–	–	–	–
NNc1nc2ccccc2c(=O)n1Cc1ccccc1	·	·	·	·	–	–
COc1ccc2c(c1)c1nc3ccccc3nc1n2CCCN1C(=O)c2ccccc2C1=O	–	–	–	–	-42	–
COCCNC(=O)Cn1nc(-c2ccccc2F)ccc1=O	·	·	·	·	–	–
O=C(CC1C(=O)NCCN1Cc1ccc(F)c(F)c1)NCCCn1ccnc1 (stereo not drawn)	–	–	–	–	–	–
Cc1cc(NC(=O)c2ccc(F)cc2)no1	·	·	·	·	–	–
O=C1OC(CO)CN1Cc1ccccc1 (stereo not drawn)	·	·	·	·	–	–
SMILES	PKD1 kinase inh	EBV gp42 inh	Runt-CBFb FRET	Runt-SMMHC FRET	MEX-5 binding	RanGTP-Impb inh
CN(C)S(=O)(=O)c1ccc(S(=O)(=O)Nc2ccc3c(c2)oc2ccccc23)cc1	–	–	–	–	–	–
Cc1ccc2cc(C#N)c(N3CCN(C(=O)c4cccs4)CC3)nc2c1	·	·	·	·	–	–
CCCCc1cc(C(=O)Cc2ccccn2)c(O)cc1O	·	·	·	·	–	–
CCCCNC(=O)c1cc2c(=O)n3cccc(C)c3nc2n(Cc2ccncc2)c1=N	–	–	–	70	-41	188
O=C(O)CCc1ccc(-c2cccs2)n1CC1CCCO1 (stereo not drawn)	–	–	–	85.5	–	18.2
O=C(NCCCO)Nc1ccc2nc(-c3ccco3)c(-c3ccco3)nc2c1	–	67	–	–	·	·
O=C(NNC(=O)c1ccccc1O)c1ccco1	–	–	–	–	-29	–
COc1ccc2c(C(=O)CN3CCC(C)CC3)c[nH]c2c1	–	–	–	–	–	–
C(=N\Nc1nc2ccccc2[nH]1)/c1ccc2ncccc2c1	·	–	–	–	–	–
O=C(Nc1ccc2nc(-c3ccco3)c(-c3ccco3)nc2c1)NC1CC1	–	–	–	–	–	62
O=C(Oc1c(CN2CCOCC2)cc(Cl)c2cccnc12)c1ccccc1F	–	–	–	–	–	33
O=[N+]([O-])c1ccc(OCn2cncn2)cc1	·	·	·	·	–	–
O=Cc1cc(-c2ccccc2)[nH]c1-c1ccccc1	·	·	·	·	–	–
Cn1c(-c2cc3ccc(OC(=O)C(C)(C)C)cc3oc2=O)nc2ccccc21	–	–	–	–	–	150
COc1ccccc1C(=O)N(CCC1CCCN1C)c1nc2ccccc2s1 (stereo not drawn)	–	–	–	–	–	–
COc1ccc2nc(C)c(C(N)=O)cc2c1	–	–	–	–	–	?
CC1CN(c2nc3ccccc3nc2C(C#N)C(=O)NCc2ccc3c(c2)OCO3)CC(C)O1 (stereo not drawn)	–	71	–	–	–	–
CCOc1ccccc1-c1c2cc(O)c(=O)cc-2oc2cc(O)c(O)cc12	–	153	–	–	·	·
O=C(c1ccc(F)cc1)N1CCC(C(=O)N2CCN(S(=O)(=O)c3cccc([N+](=O)[O-])c3)CC2)CC1	·	·	·	·	–	–
CCN(CC)c1ccc2cc(C(N)=O)c(=O)oc2c1	–	–	–	95	–	153
CCn1ncc(CNC(=O)C2(C)CC2(Cl)Cl)c1C (stereo not drawn)	–	–	–	–	–	–
CCOC(=O)c1c(NC(=O)OC)sc2c1CCC2	–	–	–	–	–	–
CCOC(=O)c1c(NC(=O)CSc2nnc(C)s2)sc2c1CCN(C)C2	–	–	79	135	–	27
COc1cc(-c2ccc3c(=O)c4ccccc4n(C)c3c2)cc(OC)c1OC	·	·	·	·	–	57
CC(C)[C@H](NC(=O)N1c2ccccc2NC(=O)[C@@H]1C(C)C)C(=O)N[C@H](Cc1ccccc1)C(=O)O	·	·	·	·	–	–
CC(C)(C)C(=O)Oc1ccc2cc(-c3ccc4ccccc4n3)c(=O)oc2c1	–	–	–	60	–	28
COc1cc(SC)ccc1C(=O)NNC(=O)c1cc(C)oc1C	·	·	·	·	–	–
Cc1sc2ncnc(NCc3cccs3)c2c1C	–	–	–	–	–	–
CN(C)c1cc(=O)n2c(n1)SCCC2	–	–	·	–	–	71.7

Screens (PubChem BioAssay)
